CHRM1 PAM – potentiates human M1 receptor response to acetylcholine. CHO-K1 hM1, Fluo-8 calcium fluorescence, ACh EC20; 0% = ACh EC20, 100% = maximal ACh. activation, % at 3 µM. hit rate 0.088% among 360,000. AID 588819; in the data active = activation above about 19%, passing the limit was not always enough
M5 ag – agonists of human muscarinic M5 receptor (CHRM5) | P08912 | CHO-K1 hM5 cells, Fluo-8 calcium fluorescence; 0% DMSO wells, 100% maximal acetylcholine response | activation, % at 3 µM | hit rate 0.19% among 360,000 | AID 624037;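 active = activation above the run's mean over test compounds plus 3 SD, cut at about 23% in these data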;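 also: signal is peak over basal fluorescence ratio across the kinetic read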
Target sequence (P08912 whole entry, looked up): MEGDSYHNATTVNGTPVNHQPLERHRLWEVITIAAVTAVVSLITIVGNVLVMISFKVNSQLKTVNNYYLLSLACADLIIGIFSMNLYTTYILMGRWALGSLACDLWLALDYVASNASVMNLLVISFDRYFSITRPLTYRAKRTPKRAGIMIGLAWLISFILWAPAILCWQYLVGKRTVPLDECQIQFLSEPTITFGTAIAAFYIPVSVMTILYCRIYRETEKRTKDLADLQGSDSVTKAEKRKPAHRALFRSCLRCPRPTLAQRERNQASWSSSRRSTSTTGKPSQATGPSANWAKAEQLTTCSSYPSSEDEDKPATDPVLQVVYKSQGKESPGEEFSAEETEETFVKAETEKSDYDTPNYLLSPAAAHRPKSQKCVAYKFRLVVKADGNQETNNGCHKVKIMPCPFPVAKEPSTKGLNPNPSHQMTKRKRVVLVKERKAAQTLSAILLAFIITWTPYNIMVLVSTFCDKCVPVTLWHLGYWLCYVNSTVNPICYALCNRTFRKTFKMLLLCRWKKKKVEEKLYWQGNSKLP
CHRM1 antagonist – antagonists of human M1 muscarinic receptor; P11229; CHO-K1 hM1, Fluo-8 calcium fluorescence, ACh EC80 antagonist; inhibition, % at 3 µM; hit rate 1.3% among 360,000;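 active = percent inhibition above its own plate's cutoff, namely the mean of that plate's compound wells plus 3 SD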;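 also: peak over basal fluorescence ratio during 140 s after agonist addition; 0% = ACh EC80 plus DMSO and 100% = DMSO alone without agonist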
CHRM1 agonist – activates human CHRM1 receptor; CHO-K1 hM1, Fluo-8 calcium fluorescence, agonist mode; 0% DMSO, 100% acetylcholine EC100; activation, % at 3 µM; hit rate 0.33% among 360,000;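 active = activation above the run's mean compound activation plus 3 SD, cut at about 16% in these data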;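 also: peak over basal fluorescence ratio within a 140 s kinetic read after compound addition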
CHRM5 PAM – CHRM5 positive allosteric modulation; P08912; CHO-K1 hM5, Fluo-8 calcium, ACh EC20 PAM; 0% = ACh EC20, 100% = ACh EC100; activation, % at 3 µM; hit rate 0.3% among 360,000; AID 624038;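 active = activation above the run cutoff, the mean activation of all test compounds plus 3 SD, cut at about 18% in these data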
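Measured by: Fluo-8 calcium fluorescence; material: human M5 receptor in CHO-K1 cells; schedule: Post-acetylcholine fluorescence recording 140 s; benchmarks: low control EC20 acetylcholine (0%), high control EC100 acetylcholine (100%); read-out: Max/basal fluorescence ratio as % of EC20–EC100 ACh window; compound: single dose, 3 µM nominal final test concentration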
M5 antag – CHRM5 antagonism in calcium assay; AID 624040; P08912; CHO-hM5 cells, Fluo-8 calcium fluorescence, ACh EC80; hit rate 0.59% among 360,000; inhibition, % at 3 µM;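 active = inhibition above a per-plate cutoff, the mean of that plate's test compounds plus 3 SD, cut at about 27% in these data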;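 also: 0% = acetylcholine EC80 with DMSO and 100% = DMSO without agonist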
* hit, by the source's call. Sampled rows, rich in hits. Any-hit rate of the full collection: about 2.1%.

SMILES	CHRM1 PAM	M5 ag	CHRM1 antagonist	CHRM1 agonist	CHRM5 PAM	M5 antag
CCOC(=O)C1(CCOc2ccccc2)CCN(Cc2ccc(O)c(OCC)c2)CC1	4	-5	-8	-6	-18	31*
CCCCN1C2CCCC1CC(NC(=O)C1CCCCC1)C2 (configuration not stated)	-19	-6	43*	-4	-8	4
COc1ccc(/C(C#N)=C/c2cccnc2)cc1	3	0	-6	-7	3	-7
O=C(CNC(=O)c1nc[nH]c1C(=O)N1CCc2ccccc2C1)OCc1ccccc1	-7	-6	21	-6	-30	27*
Cc1cc(CNC(=O)CC2C(=O)NCCN2CC(c2ccccc2)c2ccccc2)on1 (configuration not stated)	6	-4	-6	-11	-4	0
Cc1cc(C(=O)CSc2nncs2)c(C)n1-c1c(C)n(C)n(-c2ccccc2)c1=O	-33	-6	54*	-12	-6	7
O=C(C1CC1)N(CCN(C(=O)C1CC1)c1ccccc1)c1ccccc1	-7	-5	19	-1	-14	10
CCOC(=O)C1CCCN(Cc2nc(N)nc(Nc3ccc(OC)cc3)n2)C1 (configuration not stated)	-2	3	5	12	-4	0
c1ccc(COc2ccc(OCCCN3CCCCC3)cc2)cc1	-26	-12	50*	-5	-29	6
Cc1nn(C(C)(C)C)c(NC(=O)c2ccc(Cl)cc2Cl)c1Br	0	-6	6	-3	-9	0
CNc1cccc(-c2c(OC)cccc2OC)n1	-2	-2	-3	-9	-5	6
Cc1c(-c2ccccc2)[n+](=O)c(-c2ccc(Br)cc2)c(C)n1[O-]	6	1	-6	-3	3	3
COC(=O)c1[nH]c2ccccc2c1NC(=O)CN1CCCCCC1	-1	-8	7	-3	-2	-5
CCC(C)C(=O)Nc1ccc(S(=O)(=O)N2CCCC2)cc1 (configuration not stated)	13	4	-10	-6	-1	10
O=C(NCCc1ccccc1)C(=O)NCC1OCCCN1S(=O)(=O)c1cccs1 (configuration not stated)	2	-1	-8	-2	-4	11
CC(C)(C)Cc1c(-c2ccccc2)nc2ccc(Cl)cn12	-17	-2	27*	-7	-9	3
CCOc1ccccc1CNS(=O)(=O)c1ccc(-c2cnc(C3CC3)o2)cc1	-15	3	36*	3	-16	28*
CN1CCN(C(=O)CCN2C(=O)c3ccccc3C2=O)CC1	8	3	-5	-3	2	6
Cc1ccccc1COc1cccn2c(N(C)C(=O)CCC3CCCC3)c(C)nc12	-30	-1	39*	-5	0	-4
CCn1nnc(NC(=O)CSc2ccc(Cl)cc2)n1	-6	-2	4	-2	-4	5
CS(=O)(=O)c1ccc(-n2nnc3ccccc32)c([N+](=O)[O-])c1	4	-4	-5	-4	-2	6
CCOc1ccc2ncc(C(=O)c3ccc(OC)cc3)c(N3CCN(CC)CC3)c2c1	5	-4	-4	-12	-3	4
CCOc1ccc(Nc2cc(C)nc3c(C)cccc23)cc1	16	0	-24	-8	20*	-11
Cn1nnnc1Sc1ncnc2scc(-c3cccc(Br)c3)c12	-5	-2	9	-9	7	4
COc1cc(OC)cc(C(=O)OCc2cc3ccccc3[nH]c2=O)c1	5	-4	-9	-2	-6	-7
SMILES	CHRM1 PAM	M5 ag	CHRM1 antagonist	CHRM1 agonist	CHRM5 PAM	M5 antag
CCN(CC)C(=O)CCCc1c[nH]c2ccccc12	-4	-1	-5	-6	-1	-5
Cc1ccc(-n2cccc2/C=C2/C(=N)N3C(=NC2=O)SN=C3S(C)(=O)=O)cc1Cl	-6	2	12	0	19*	28*
COc1cc(C(=O)COC(=O)c2ccco2)cc(OC)c1OC	5	0	-13	1	5	4
CSc1ncccc1C(=O)Nc1ccc(S(=O)(=O)N2CCCC2)cc1	1	1	2	-4	-5	7
COc1ccccc1C(=O)COC(=O)c1ccccc1O	11	-4	-13	-11	-13	33*
CCCNC(=O)c1ccc(N2CCC3(CC2)CC(c2ccccc2)=NO3)c(NC(=O)c2ccccc2)c1	-22	-1	32*	-8	-13	15
CC1(C)Cc2c(ccc3ccccc23)C(c2cc3ccccc3oc2=O)=N1	6	27*	-13	-7	13	14
Cc1nc(N)sc1C(=O)N/N=C/c1cccnc1	8	3	-2	-7	19*	-8
c1ccc(OCc2ccc(CCCN3CCOCC3)cc2)cc1	-22	-5	37*	-5	-10	22
C[N+]1(CC(=O)Nc2ccccc2Cl)CCN(C(=O)c2cccs2)CC1	-12	-6	33*	-5	1	3
COC(=O)[C@]1(Cc2ccccc2)N[C@H](CN(C)C(=O)c2ccc(F)cc2)[C@@H]2C(=O)N(C)C(=O)[C@@H]21	27*	0	-23	4	1	-9
O=C(OCCN1CCCCC1)c1ccccc1Br	-18	-4	25	-7	-11	21
Cc1ccc(NC(=O)Cn2cc(C=O)c3ccccc32)cc1	1	-3	-5	1	-14	26
O=c1c(O)c(-c2ccccc2)oc2ccccc12	9	1	-20	-5	3	1
Cc1cc(C)nc(NC(=NCCc2c[nH]c3ccccc23)NC(=O)Nc2ccccc2)n1	-11	-5	21*	-5	-15	18
Cc1ccccc1NC(=O)CSc1nccn1Cc1ccco1	16	-1	-15	1	-1	-4
C[C@@H](CN1C2=NC[C@H](Cc3ccccc3)N2C[C@H]1Cc1ccc(O)cc1)NC(=O)CCC1CCCCC1	-37	-13	40*	-13	-19	10
OCCOCCNc1ncnc2nc[nH]c12	11	3	-8	-3	6	-1
CC(C)N(C(=O)CSc1nnc(NC(=O)C2CCC2)s1)C(C)C	2	1	3	-5	-6	5
COc1ccc(OCCCC(=O)N2CCCc3ccccc32)cc1	6	-1	-8	-4	2	-1
Cn1c(CSCCOc2ccccc2)n[nH]c1=S	13	3	-20	2	6	6
Cc1ccc(C(=O)NCCN2CCOCC2)cc1	3	2	-5	-4	3	-1

Compound activity (PubChem BioAssay)
